Reference: PubChem BioAssay AID463191 (Sanford-Burnham Center for Chemical Genomics, 2010)
Calls of active or inactive are those of the source.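 Rule for the calls: active = compounds whose mean IC50 across repeat dose response tests falls below a set limit; inactive = the rest.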

System: AML12 mouse hepatocytes, BODIPY lipid droplet imaging
Experiment: potency against lipid droplet buildup in liver cells – imaging, AML12 mouse hepatocytes, high-content, dose response (AID 463191)
Conditions: cells loaded with 100 µM oleic acid
Outline: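 test system = mouse AML12 hepatocytes | also added = oleic acid, 100 µM | doses = Seven-point series from 32 to 0.5 µM, 0.32% DMSO | schedule = cells grown about 20 h at 37 °C, then overnight compound exposure | measure = IC50 from per-cell lipid droplet intensity | benchmarks = 5 µM Triacsin-C | replication = duplicate points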

| Structure (SMILES) | IC50 |
| --- | --- |
| CCOc1ccc(CCNC(=O)CCNS(=O)(=O)c2ccc(Br)cc2)cc1OCC | 3650 nM |
| CCOc1ccccc1NC(=O)C1CCN(C(=O)NCc2ccccc2)CC1 | < 500 nM |
| Cc1ccc(CNC(=O)c2ccc(N3CCC4(CC3)CC(c3ccccc3)=NO4)c(NC(=O)c3ccc(Br)cc3)c2)cc1 | < 500 nM |
| Cc1sc(NC(=O)Cc2ccc3c(c2)OCO3)nc1-c1ccc2c(c1)CCN2C(=O)c1ccccc1F | 1790 nM |
| CCC(C)(C)NC(=O)C(c1sccc1C)N(Cc1ccco1)C(=O)c1csnn1 (stereo unspecified) | 11900 nM (inactive) |
| COc1cccc(CNC(=O)CCCc2c[nH]c3ccccc23)c1 | 6600 nM (inactive) |
| CCc1c(C#N)c(SCCC(=O)Nc2cccc(OC)c2)nc2c1C(=O)CC(C)(C)C2 | 1410 nM |
| Cc1ccc(-n2nc3c(=O)n(CC(=O)NCCCc4ccccc4)nc(C)c3c2C)cc1 | 4240 nM |
| O=C(Nc1nc(-c2ccc(-c3ccccc3)cc2)cs1)C1CCCO1 (stereo unspecified) | 2230 nM |
| CC(=O)c1cccc(N=Nc2c(-c3ccccc3)[nH]n(-c3ccccc3)c2=O)c1 | 633 nM |
| CC1=C(C(=O)NC2CCCc3c2cnn3-c2cccc(C)c2C)OCCO1 (stereo unspecified) | 11800 nM (inactive) |
| C=CCOc1ccc(-c2nc3c(c(=O)[nH]c(=O)n3Cc3ccccc3)n2CCCOC)cc1 | 2980 nM |
| CC1CC(C)CN(C(=O)c2ccc3c(c2NCCO)C(=O)c2ccccc2C3=O)C1 (stereo unspecified) | 687 nM |
| CCCc1cc(N2CCCC2)n2nc(C)c(-c3ccccc3)c2n1 | 1100 nM |
| COc1ccc(CCNC(=O)c2cc3c(F)cccc3s2)cc1OC | 5420 nM (inactive) |
| CCCC1(c2ccccc2)NC(=O)N(CC(=O)Nc2cc(C)ccc2OC)C1=O (stereo unspecified) | > 32000 nM (inactive) |
| CCOc1ccc(CN(C)C(=O)CNC(=O)c2ccc3ccccc3c2)cc1OC | 809 nM |
| CCCc1nc2ccccc2c(C(=O)OC(C)C(=O)NCc2ccc3c(c2)OCO3)c1CC (stereo unspecified) | 1970 nM |
| CCCCc1ccc(NC(=O)CSc2nnc(C)c(=O)n2N)cc1 | 1270 nM |
| CCOc1ccc(NC(=O)CCSc2nc3c(c(CC)c2C#N)C(=O)CC(C)(C)C3)cc1 | 1770 nM |
| O=C(NC1CCCc2c1cnn2-c1cc(F)cc(F)c1)c1ccccn1 (stereo unspecified) | 1550 nM |
| COc1ccc(CCNC(=O)CN2C(=O)c3cccc4cccc(c34)C2=O)cc1OC | 5770 nM (inactive) |
| CCOc1ccc(C(=O)OCC(=O)Nc2cc(C)on2)cc1OCC | 1800 nM |

| Structure (SMILES) | IC50 |
| --- | --- |
| COc1ccc(-c2csc(NNC3=NCCCCC3)n2)cc1 | 1420 nM |
| CCOc1ccc(CCNC(=O)c2cc(C)nc3ccccc23)cc1OCC | 6400 nM (inactive) |
| CCOc1cc2c(cc1OCC)C(c1ccc(OC)cc1)N(c1ccccc1)C(=O)C2 (stereo unspecified) | > 32000 nM (inactive) |
| CCCCOc1ccc(/C=C/C(=O)OCC(=O)c2c(N)n(C)c(=O)n(C)c2=O)cc1OCC | 28800 nM (inactive) |
| CCC(C)(C)NC(=O)C(c1ccc(OC)cc1)N(Cc1ccccc1)C(=O)CCC(=O)Nc1cc(C)on1 (stereo unspecified) | 3420 nM |
| COc1ccc(/C=C(\NC(=O)c2ccc(OCC(C)C)cc2)C(=O)OCc2ccco2)cc1 | 2710 nM |
| COC(=O)/C(=C/c1ccc2c(c1)c1ccccc1n2C)NC(=O)c1ccccc1 | 4240 nM |
| CCOc1ccc(CCNC(=O)Nc2ccccc2)cc1OCC | 583 nM |
| COCc1ccc(C(=O)NC2CCCc3c2cnn3-c2ccc(C)c(C)c2)o1 (stereo unspecified) | 2440 nM |
| CCCCCCn1c(N2CCN(c3ccccc3)CC2)nc2c1c(=O)[nH]c(=O)n2C | 2460 nM |
| COc1ccc(C2(c3ccc(OC)cc3)NC(=O)N(CC(=O)Nc3ccccc3C)C2=O)cc1 | 1520 nM |
| Cc1ccc(-n2nc3c(=O)n(C(C)C(=O)NCCc4cccs4)nc(C)c3c2C)cc1 (stereo unspecified) | 3220 nM |
| Cc1ccc(-n2nc3c(=O)n(CC(=O)NC4CCCCC4)nc(C)c3c2C)cc1 | 4730 nM |
| COc1ccc(C(=O)OC(C)C(=O)NC(C)CCc2ccccc2)cc1[N+](=O)[O-] (stereo unspecified) | 549 nM |
| Cc1cc(N2CCOCC2)n2nc(C)c(-c3ccc(Cl)cc3)c2n1 | 1310 nM |
| COc1ccccc1NS(=O)(=O)c1ccc(N/N=C/c2c(C)nn(-c3ccccc3)c2N2CCCC2)c([N+](=O)[O-])c1 | < 500 nM |
| CCOc1ccc(CCNC(=O)COC(=O)c2c(C)nn(-c3ccccc3)c2C)cc1OCC | < 500 nM |
| CCOc1ccccc1NC(=O)CCC(=O)Nc1ccccc1OCC | 4180 nM |
| CCOc1ccc(CCNC(=O)Cn2c(-c3nonc3N)nc3ccccc32)cc1OCC | 580 nM |
| CCOc1ccc(CCNC(=O)COC(=O)/C=C/c2ccc(OC)c(OC)c2)cc1OCC | 1500 nM |
| CCOc1ccc(CCNC(=O)COC(=O)c2ccc(OC)c(OC)c2OC)cc1OCC | < 500 nM |
| COc1ccc2c(c1)c(CC(=O)Nc1ccc(C(C)=O)cc1)c(C)n2C(=O)c1ccc(Cl)cc1 | 2880 nM |
| CCN(CC(=O)Nc1ccccc1C(F)(F)F)C(=O)c1cc(-c2cccs2)nn1-c1ccccc1 | 2030 nM |

| Structure (SMILES) | IC50 |
| --- | --- |
| COC(=O)/C(=C\c1ccc2c(c1)c1ccccc1n2C)NC(=O)c1ccccc1 | 3300 nM |
| CCOc1ccccc1Nc1nnc(SCC(=O)Nc2nc(-c3ccc(OC)cc3)cs2)s1 | 1020 nM |
| COc1ccc(C(C(=O)NC(C)(C)C)N(CCC(C)C)C(=O)CCC(=O)Nc2cc(C)on2)cc1 (stereo unspecified) | 1200 nM |
| COc1cc(NC(=O)c2cccs2)c(OC)cc1NC(=O)CCC(=O)Nc1ccc(C)cc1 | 790 nM |
| CCOc1ccc(C(=O)CCC(=O)NCC(=O)OCc2ccccc2)cc1OCC | 8000 nM (inactive) |
| COc1ccc(C(=O)OC(C)C(=O)NC(C)CCc2ccccc2)cc1OC (stereo unspecified) | 2560 nM |
| CCC(C(=O)NCc1cccc(C)c1)n1nc(C)c2c(C)n(-c3ccccc3)nc2c1=O (stereo unspecified) | 6770 nM (inactive) |
| CCOc1ncccc1C(=O)OC(C)C(=O)Nc1ccc(CC)cc1 (stereo unspecified) | 2640 nM |
| Cc1ccc(CNC(=O)CCCc2c[nH]c3ccccc23)cc1 | 11200 nM (inactive) |
| FC(F)Oc1ccc(-c2csc(NNC3=NCCCCC3)n2)cc1 | 916 nM |
| CCCCNC(=O)c1ccc2c(c1)N(C)C(=O)c1ccccc1S2 | 6880 nM (inactive) |
| CCOc1ccc(CCNC(=O)/C=C/c2ccco2)cc1OCC | 1050 nM |
| CC(C)OC(=O)/C(=C/c1ccc2c(c1)c1ccccc1n2C)NC(=O)c1ccccc1 | 1800 nM |
| CCOc1ccc(CC(=O)Nc2ccc(NC(=O)c3ccco3)cc2)cc1OCC | 2350 nM |
| CCC(C)(C)NC(=O)C(c1ccc(OC)cc1)N(Cc1cccs1)C(=O)CCC(=O)Nc1cc(C)on1 (stereo unspecified) | 2240 nM |
| CCN(CC(=O)Nc1c(F)cccc1F)C(=O)CCCc1c[nH]c2ccccc12 | 1890 nM |
| O=C(CSCC(=O)N1CCCc2ccccc21)Nc1nc(-c2ccccc2)cs1 | 4240 nM |
| COc1ccc(C(C(=O)NC(C)(C)C)N(Cc2ccc(C)cc2)C(=O)CCC(=O)Nc2cc(C)on2)cc1 (stereo unspecified) | 2300 nM |
| Cc1cc(C)cc(NC(=O)CCC(=O)Nc2cc(C)on2)c1 | 7620 nM (inactive) |
| COc1ccc(CCNC(=O)c2ccc(CNc3nc(=S)[nH]c4ccccc34)cc2)cc1OC | 1280 nM |
| CCCCn1c(=O)[nH]c(=O)c2c1nc(-c1ccc(-c3ccccc3)cc1)n2C | 9970 nM (inactive) |
| CC(C)c1ccc(NC(=O)CSc2nc3ccccc3nc2N2CCCC2)cc1 | 2080 nM |
| Cc1ccc(CNC(=O)c2ccc(N3CCC4(CC3)CC(c3ccccc3)=NO4)c(N)c2)cc1 | 3450 nM |

| Structure (SMILES) | IC50 |
| --- | --- |
| COc1cc(NC(=O)c2ccco2)c(OC)cc1NC(=O)CCC(=O)Nc1cc(C)cc(C)c1 | < 500 nM |
| COc1ccc(OC)c(CCNC(=O)C(C)n2nc(C)c3c(C)n(-c4ccc(C)cc4)nc3c2=O)c1 (stereo unspecified) | 1590 nM |
| c1cc2c(cc1-c1csc(NNC3=NCCCCC3)n1)OCCO2 | 1070 nM |
| CCOc1ccc(CCNC(=O)c2ccc3ccccc3n2)cc1OCC | 1310 nM |
| O=C(Cc1cccc2ccccc12)Nc1nc(-c2cccc([N+](=O)[O-])c2)cs1 | 4300 nM |
| COc1ccc(C2(c3ccc(OC)cc3)NC(=O)N(CC(=O)Nc3ccc(OC)c(OC)c3)C2=O)cc1 | 6860 nM (inactive) |
| CCOc1ccc(CCNC(=O)CS(=O)Cc2nc(-c3ccccc3C)oc2C)cc1OCC (stereo unspecified) | 5360 nM (inactive) |
| CC1Cc2cc(S(=O)(=O)NCCC(=O)N(C)Cc3ccccc3)ccc2N1C(=O)C1CC1 (stereo unspecified) | 7520 nM (inactive) |
| COc1ccc(C(C(=O)NC(C)(C)C)N(Cc2ccccc2)C(=O)CCC(=O)Nc2cc(C)on2)cc1 (stereo unspecified) | 8980 nM (inactive) |
| CCOc1ccc(CCNC(=O)C2(c3ccccc3)CC2)cc1OCC | 3910 nM |
| CCOc1ccc(CCNC(=O)c2c(C)nn(-c3ccccc3)c2Cl)cc1OCC | 7560 nM (inactive) |
| CCOc1ccc(CCNC(=O)Nc2ccccc2C)cc1OCC | 2030 nM |
| COc1ccc(NC(=O)[C@H](C)NC(=O)[C@@H]2Cc3ccccc3CN2C(=O)OC(C)(C)C)cc1 | 7120 nM (inactive) |
| O=C(NC1CCCc2c1cnn2-c1ccccc1F)c1ccccn1 (stereo unspecified) | > 32000 nM (inactive) |
| CCOc1cc2c(cc1OCC)C(c1ccccc1)N(c1ccccc1)C(=O)C2 (stereo unspecified) | 973 nM |
| COc1ccc2c(c1)c(CC(=O)Nc1ccc(C)cc1)c(C)n2C(=O)c1ccc(Cl)cc1 | < 500 nM |
| COc1ccc(C(C(=O)NC2CCCC2)N(CCC(C)C)C(=O)CCC(=O)Nc2cc(C)on2)cc1 (stereo unspecified) | 5900 nM (inactive) |
| CCOc1ccc(CCNC(=O)CN2C(=O)NC(CCSC)C2=O)cc1OCC (stereo unspecified) | 1260 nM |
| CCOc1ccc(C(=O)OCC(=O)Nc2nc(OC)cc(OC)n2)cc1OCC | 1120 nM |
| CCOc1ccc(CCNC(=O)Cn2ncn3nc(-c4ccc(OC)cc4)cc3c2=O)cc1OCC | < 500 nM |
| CCOc1ccc(C(=O)NCC(=O)NC(C)CCc2ccccc2)cc1OCC (stereo unspecified) | 858 nM |
| CC1CCCN(C(=O)c2ccc3c(c2NCCO)C(=O)c2ccccc2C3=O)C1 (stereo unspecified) | 765 nM |
